The list is not random: actives were taken first. Their share in the collection is about 3.7%.
MDM2 E3 inh – inhibitors of human Mdm2 E3 ubiquitin ligase; cell-based MDM2 ubiquitination luciferase reporter, 2 h; 0 = plate control, 100 = twice control, blank-subtracted; signal enhancement, % at 5 µM; actives 0.11% (n = 210,000); AID 1230; Q00987;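 active = signal enhancement of 30% or more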;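 also: luminescence tracks abundance of the self-degrading MDM2-luciferase fusion protein; higher signal means inhibition of MDM2 E3 ligase activity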
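Buffer or medium: Cells held in DMEM | Assay system: Stable mammalian line carrying autodegrading MDM2–luciferase fusion reporter | Quantity: 2000 cells/well | Times: 4 h settle plus 2 h compound, 37 °C | Doses: One concentration, 5 µM, with 0.2% DMSO | Technique: Luminescence with SteadyLite reagent, 15 min at room temperature | Benchmarks: Plate controls and plate blanks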
XBP1 UPR activ – activators of adaptive arm of unfolded protein response (XBP1). CHO-XBP1 luciferase reporter, IRE1-XBP1 UPR activation, luminescence; percent of tunicamycin response, DMSO as zero. activation, % at 20 µM. actives 0.33% (n = 330,000). AID 463104;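 active = versus positive control, 20 µM dose yields 30% or more activation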
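Material: CHO-XBP1 cells stably carrying IRE1-XBP1-driven luciferase reporter / Amount: 1000 cells per well / Compound: 20 µM, 1% DMSO / Times: 6 h treatment, 37 °C / Detection: luciferase luminescence / Measure: % activation of reporter signal versus tunicamycin and DMSO controls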
Mdm2-MdmX inh – disrupts the human Mdm2-MdmX interaction; SaOS-2 split-luciferase Mdm2/MdmX complementation, luminescence; inhibition, % at 8 µM; actives 3% (n = 330,000);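 active = inhibition of at least 50% at 8 µM in the primary screen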
B2AR ag – activates human beta-2 adrenergic receptor causing internalization; P07550; Am2.2-beta2AR cells, FAP receptor internalization, flow cytometry; response, % (no concentration beside the values); actives 0.43% (n = 340,000);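 active = response above a set limit, near 3 SD of response in nonfluorescent compounds, cut at about 42% in these data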
CHOP UPR activ – activators of apoptotic arm of unfolded protein response (CHOP); CHO-CHOP luciferase reporter, UPR activation, luminescence; percent of tunicamycin response over DMSO baseline; activation, % at 10 µM; actives 0.34% (n = 330,000);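 active = at 10 µM dose, activation of 40% or more, normalized to positive control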
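assay system = CHO CHOP reporter cells | amount = 500 CHO-CHOP cells per well | buffer or medium = F12 with 10% FBS | incubation = 16-18 h cell attachment, then 6 h compound exposure, 37 °C | detection = luminescence read with Steady-Glo | read-out = percent activation relative to tunicamycin control | controls = tunicamycin high control, DMSO low control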
Dynein cargo inh – dynein cargo transport inhibition | 3617.4 mouse cells, GR-EGFP nuclear translocation imaging; test concentration mostly 20 µM; stimulated with dexamethasone, 1 µM; hits give low values | z-score, hits read low | actives 0.47% (n = 220,000);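 active = plate z-score of nuclear minus cytoplasmic receptor signal below a set negative limit, without overly bright fluorescence or cell loss, cut at about -3.5 in these data, passing the limit was not always enough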;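 also: z-score of nuclear minus cytoplasmic ring GR-EGFP intensity difference per well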
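medium = tetracycline-free induction medium containing charcoal-stripped FBS | probe or stimulus = dexamethasone, 1.0 µM final | timing = 48 h induction, then 1 h compound, then 30 min agonist, 37 °C | detection = automated 10x imaging of fixed Hoechst-stained cells | read-out basis = nuclear versus cytoplasmic GR-EGFP signal, averaged per well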
Mdm2 MdmX conf – confirmation of human Mdm2/MdmX interaction inhibitors; inhibition, % at 8 µM; AID 489028; Mdm2-MdmX binding, luminescent assay; shares compounds with Mdm2-MdmX inh; actives 55% (n = 10,000); in the data active = inhibition above about 40%
FLuc counter – counter-screen for Mdm2/MdmX inhibitors: full-length luciferase | shares compounds with Mdm2-MdmX inh | SaOS-2 full-length luciferase counterscreen, luminescence | inhibition, % at 8 µM | actives 77% (n = 6,200);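 active = mean inhibition at 8 µM reaching about 37%, which flags the compound as non-specific, limit read from the data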;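 also: p53-null SaOS-2 cells with luciferase driven by a doxycycline-inducible promoter; compound on cells about two nights before reading with doxycycline added after day one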
Of the large screens only hits and unclear results are named; the others gave an inactive call (follow-up assays come after a bar, where shown).

Cn1c(=O)c2c(ncn2CC(=O)Nc2cc(S(=O)(=O)N3CCCCC3)ccc2O)n(C)c1=O	none (no result: MDM2 E3 inh, Dynein cargo inh)
Cc1cc(F)ccc1S(=O)(=O)N(CC(=O)N1CCOCC1)CC(=O)N1CCOCC1	none (no result: MDM2 E3 inh, Dynein cargo inh)
Oc1c(N=NC(=S)Nc2ccccc2F)c2ccccc2n1Cc1ccc(F)cc1	Mdm2-MdmX inh 59.4 | Mdm2 MdmX conf 47.0 | FLuc counter 55.2
COc1ccc(O)c(C(=O)c2cnc3c(c2)CN(C)C(=O)N3)c1	Mdm2-MdmX inh 62.6 | Mdm2 MdmX conf 40.5 | FLuc counter 63.3
Cc1ccsc1-c1nc(-c2ccccc2)c(-c2ccccc2)[nH]1	none
CC1CCN(Cc2c(C(=O)N/N=C/c3cc(Br)ccc3O)nnn2-c2nonc2N)CC1	Mdm2-MdmX inh 85 (no result: MDM2 E3 inh, Dynein cargo inh) | Mdm2 MdmX conf 83 | FLuc counter 56
CC(Sc1nc2ccccc2c(=O)n1CCCN1CCOCC1)C(=O)N1CCc2ccccc21 (centres undefined)	none (no result: MDM2 E3 inh, XBP1 UPR activ, Mdm2-MdmX inh, CHOP UPR activ, Dynein cargo inh)
Cc1noc(C)c1CSc1nc2ccccc2nc1NS(=O)(=O)c1ccc(Cl)cc1	Mdm2-MdmX inh 63.3 | Mdm2 MdmX conf inactive
O=C1S/C(=C\C=C\c2ccco2)C(=O)N1c1ccccc1	none
Cc1ccc(NC(=O)Cn2c([N+](=O)[O-])cnc2C)cc1Cl	none (no result: MDM2 E3 inh, Dynein cargo inh)
O=C1/C(=C/c2ccccc2F)SC(=S)N1CCC(=O)N1CCCCC1CCO (centres undefined)	Mdm2-MdmX inh 61 (no result: MDM2 E3 inh, Dynein cargo inh) | Mdm2 MdmX conf inactive
CC(C)(C)OC(=O)[C@H](Cc1ccccc1)NC(=O)c1nc[nH]c1C(=O)N[C@@H](Cc1ccccc1)C(=O)OC(C)(C)C	Mdm2-MdmX inh 86 | Mdm2 MdmX conf inactive
C[N+](C)(C)C[C@H](O)CC(=O)[O-]	none (no result: MDM2 E3 inh, Dynein cargo inh)
Cc1ccc2nc(-c3ccc(NC(=S)NC(=O)C(C)C)cc3)sc2c1	none
O=C(N/N=C/c1cccn1-c1ccc(O)cc1)c1cccc2ccccc12	Mdm2-MdmX inh 64.1 (no result: MDM2 E3 inh, Dynein cargo inh) | Mdm2 MdmX conf inactive
CCS(=O)(=O)c1ncc(Cl)c(C(=O)Nc2ccc(S(=O)(=O)N(C)c3ccccc3)cc2)n1	Mdm2-MdmX inh 98 (no result: MDM2 E3 inh, Dynein cargo inh) | Mdm2 MdmX conf 100 | FLuc counter 51
Cc1[nH]c2ccccc2c1C(=O)CSc1nc2ccccc2c(=O)n1CCCN1CCOCC1	Mdm2-MdmX inh 58.8 | Mdm2 MdmX conf inactive
c1ccc(CNc2c(-c3cccc(SC4CCCCC4)c3)nc3ccccn23)cc1	Mdm2-MdmX inh 71 (no result: MDM2 E3 inh, Dynein cargo inh) | Mdm2 MdmX conf inactive
Cn1c(CCN2CCN(c3ccccn3)CC2)nc2cc(NS(=O)(=O)c3ccc(Cl)cc3)ccc21	none (no result: MDM2 E3 inh, Dynein cargo inh)
CCOc1ccc(NC(=O)/C=C/c2ccc(OC)cc2)c([N+](=O)[O-])c1	none
O=C(Nc1ccc(N2CCCC2)cc1)c1ccc(Br)o1	none (no result: MDM2 E3 inh)
Cc1cc(S(=O)(=O)N2CCOCC2)ccc1OCC(=O)NCc1ccccn1	none (no result: MDM2 E3 inh, Dynein cargo inh)
CNc1nnc(SCC(=O)c2c(N)n(C3CC3)c(=O)[nH]c2=O)s1	none (no result: MDM2 E3 inh, Dynein cargo inh)
COc1ccc(-c2cc(-c3nc4ccccn4c3NCc3ccccc3)ccc2OC)cc1	Mdm2-MdmX inh 99, B2AR ag 66 (no result: MDM2 E3 inh, Dynein cargo inh) | Mdm2 MdmX conf 99 | FLuc counter 52
CN1CCN(c2ccccc2NC(=O)c2ccc(-c3cccc(Cl)c3)o2)CC1	none (no result: MDM2 E3 inh, Dynein cargo inh)

Assay outcomes as filed in PubChem BioAssay.
